In brackets after ≈: the same amount, converted by molar mass.
How the values were obtained:
Assay type in all cases: functional
Simian virus 40 [1] = assay: Inhibition of SV40 DNA replication assessed as [alpha32P]dATP formation at 500 uM after 90 mins by agarose gel electrophoresis; settings: Betapolyomavirus macacae, 1.5 h
Procedure, shortened: (§1)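 Cell-free SV40 DNA replication in Tris creatine phosphate buffer (pH 7.7) with creatine kinase, 7 mM MgCl2, 0.5 mM DTT, 4 mM ATP, 200 µM UTP/GTP/CTP, 100 µM dATP/dGTP/dCTP, SV40 T-Ag, origin-containing pUC DNA and replication proteins. The [α-32P]dATP variant ran 90 min at 37 °C, was stopped with EDTA/SDS/tRNA, and DNA was resolved on 1.0% agarose (12-14 h, 2 V/cm) and autoradiographed.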

XF498 = assay: Cytotoxicity against human XF498 cells; settings: read-out: ED50 (the source's name)
Simian virus 40 [2] = assay: Inhibition of SV40 DNA replication assessed as [alpha32P]dATP formation at 125 uM after 90 mins by agarose gel electrophoresis; settings: Betapolyomavirus macacae, 1.5 h; procedure, shortened: as §1
SK-MEL-2 = assay: Cytotoxicity against human SK-MEL-2 cells; settings: read-out: ED50 (the source's name)
Simian virus 40 [3] = assay: Inhibition of SV40 DNA replication assessed as [alpha32P]dATP formation at 250 uM after 90 mins by agarose gel electrophoresis; settings: Betapolyomavirus macacae, 1.5 h; procedure, shortened: as §1
HCT-15 = assay: Cytotoxicity against human HCT15 cells; settings: read-out: ED50 (the source's name)
A549 = assay: Cytotoxicity against human A549 cells; settings: read-out: ED50 (the source's name)
SK-OV-3 = assay: Cytotoxicity against human SKOV3 cells; settings: read-out: ED50 (the source's name)

| Compound | inhibition at 500 µM (Simian virus 40 [1]) [%] | EC50 (XF498) [µg/mL] | inhibition at 125 µM (Simian virus 40 [2]) [%] | EC50 (SK-MEL-2) [µg/mL] | inhibition at 250 µM (Simian virus 40 [3]) [%] | EC50 (HCT-15) [µg/mL] | EC50 (A549) [µg/mL] | EC50 (SK-OV-3) [µg/mL] |
| --- | --- | --- | --- | --- | --- | --- | --- | --- |
| C#C/C=C\CCCCCCCCCCCCC/C=C\CCCC/C=C\CCCCC#C[C@@H](O)C#CCCCCCC/C=C/[C@H](O)C#C [NOR-3S,14S-PETROCORTYNE A] | 70 | 6.1 (≈ 9.52 µM) | 12 | 3.8 (≈ 5.93 µM) | 47 | 3.5 (≈ 5.46 µM) | 7.3 (≈ 11.4 µM) | 4.4 (≈ 6.86 µM) |
| C#C/C=C\CCCCCCCCCCCCCC/C=C\CCC/C=C/C(O)CCCCC#C[C@H](O)C#CCCCCCC/C=C/[C@H](O)C#C (some centres not stated) | 100 | 8 (≈ 11.9 µM) | 79 | 2.3 (≈ 3.43 µM) | 94 | 5 (≈ 7.45 µM) | 26.3 (≈ 39.2 µM) | 1.9 (≈ 2.83 µM) |
| C#C/C=C\CCCCCCCCCCCCCC/C=C\CCCC/C=C\CCCC/C=C\[C@@H](O)C#CCCCCCC/C=C/[C@H](O)C#C [PETROTRIYNDIOL A] | 100 | 1.3 (≈ 1.98 µM) | 62 | 0.6 (≈ 0.913 µM) | 90 | 0.8 (≈ 1.22 µM) | 1.8 (≈ 2.74 µM) | 0.8 (≈ 1.22 µM) |
| C#CCCCCCCCCCCCCCCCC/C=C\CCCC/C=C\CC/C=C/C#C[C@@H](O)C#CCCCCCC/C=C/[C@H](O)C#C [PETROTETRAYNDIOL E] | 100 | 3.4 (≈ 5.19 µM) | 62 | 1.1 (≈ 1.68 µM) | 83 | 1.8 (≈ 2.75 µM) | 24.5 (≈ 37.4 µM) | 1.7 (≈ 2.6 µM) |
| C#C/C=C\CCCCCCCCCCCCCC/C=C\CCCC/C=C\CCCCc1cc(=O)cc(CCCCCC/C=C/C(O)C#C)o1 (configuration not stated) [PETROCORTYNE C] | 100 | > 10 | 89 | 2.4 (≈ 3.58 µM) | 100 | 7.5 (≈ 11.2 µM) | > 10 | 0.7 (≈ 1.04 µM) |
| C#C/C=C\CCCCCCCCCCCCC/C=C/C(=O)CCCC/C=C\CCCCC#C[C@@H](O)C#CCCCCCC/C=C/[C@H](O)C#C [PETROTETRAYNDIOL C] | 81 |  | 45 | 4.1 (≈ 6.13 µM) | 46 | 5.7 (≈ 8.52 µM) | > 10 | 4.2 (≈ 6.28 µM) |
| C#C/C=C\CCCCCCCCCCCCCC/C=C\CCCC/C=C\CCCC(O)C#CC(O)C#CCCCCCC/C=C/[C@H](O)C#C (some centres not stated) [PETROTETRAYNTRIOL A] | 100 | 18.5 (≈ 27.6 µM) | 63 | 3.9 (≈ 5.81 µM) | 77 | 12.9 (≈ 19.2 µM) | > 30 | 4.2 (≈ 6.26 µM) |
| C#CCCCCCCCCCCCCCCCC/C=C\CCCC/C=C\CCCCC#C[C@@H](O)C#CCCCCCC/C=C/[C@H](O)C#C | 100 | 5.8 (≈ 8.83 µM) | 40 | 1.5 (≈ 2.28 µM) | 70 | 2.5 (≈ 3.8 µM) | > 10 | 1.5 (≈ 2.28 µM) |
| C#C/C=C\CCCCCCCCCCCCCCC(=O)CCCCC/C=C\CCCCC#CC(O)C#CCCCCCC/C=C/C(O)C#C (configuration not stated) [PETROTETRAYNDIOL D] | 100 | > 10 | 66 | > 10 | 80 | > 10 | > 10 | > 10 |
| C#C/C=C\CCCCCCCCCCCCCCC/C=C\CCCC/C=C\CCCCC#C[C@@H](O)C#CCCCCCC/C=C/[C@H](O)C#C | 100 | 2.5 (≈ 3.74 µM) | 59 | 0.8 (≈ 1.2 µM) | 86 | 1.7 (≈ 2.54 µM) | 11.3 (≈ 16.9 µM) | 2.2 (≈ 3.29 µM) |
| C#C/C=C\CCCCCCCCCCCCCC/C=C\CCCC/C=C\CCCCC#CC(=O)C#CCCCCCC/C=C/[C@H](O)C#C [PETROTETRAYNOL A] | 100 | > 30 | 76 | 5.2 (≈ 7.96 µM) | 100 | > 30 | > 30 | 4.6 (≈ 7.04 µM) |

From ChEMBL document CHEMBL1150220, “Additional cytotoxic polyacetylenes from the marine sponge Petrosia species” (2001)
